In ChEMBL document CHEMBL2424622, “Development of amino-pyrimidine inhibitors of c-Jun N-terminal kinase (JNK): kinase profiling guided optimization of a 1,2,3-benzotriazole lead” (Bioorg Med Chem Lett, 2013):

Columns and labels:
[1] = biological target: Calcium/calmodulin-dependent protein kinase type II subunit beta (Homo sapiens) (UniProt Q13554); assay: Competitive binding affinity to CAMK2B (unknown origin) at 10 uM in presence of ATP relative to control
[2] = biological target: Calcium/calmodulin-dependent protein kinase kinase 1 (Homo sapiens) (UniProt Q8N5S9); assay: Competitive binding affinity to CAMKK1 (unknown origin) at 10 uM in presence of ATP relative to control
Calcium/calmodulin-dependent protein kinase kinase 1 (Homo sapiens), sequence (Q8N5S9 whole entry, looked up): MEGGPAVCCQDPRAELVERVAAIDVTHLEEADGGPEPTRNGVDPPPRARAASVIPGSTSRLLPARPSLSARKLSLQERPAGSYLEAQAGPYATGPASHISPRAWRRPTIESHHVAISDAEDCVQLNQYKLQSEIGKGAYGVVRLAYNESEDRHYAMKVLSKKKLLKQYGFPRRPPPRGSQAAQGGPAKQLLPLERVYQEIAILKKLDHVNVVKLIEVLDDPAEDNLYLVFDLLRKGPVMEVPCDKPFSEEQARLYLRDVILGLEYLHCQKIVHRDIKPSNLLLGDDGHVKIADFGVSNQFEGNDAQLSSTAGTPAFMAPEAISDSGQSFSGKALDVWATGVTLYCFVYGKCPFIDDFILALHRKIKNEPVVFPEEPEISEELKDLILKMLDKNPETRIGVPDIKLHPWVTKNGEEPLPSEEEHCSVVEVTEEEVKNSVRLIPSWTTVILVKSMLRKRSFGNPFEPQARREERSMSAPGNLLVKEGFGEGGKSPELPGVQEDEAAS

[3] = biological target: cAMP-dependent protein kinase catalytic subunit alpha (Homo sapiens) (UniProt P17612); assay: Competitive binding affinity to PKAC-alpha (unknown origin) at 10 uM in presence of ATP relative to control
Summary of the method: (§1)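 In vitro ATP-site competition binding assay across a diverse panel of 128 kinases, with compound tested at a single concentration. Kinase selectivity scores (S15) were calculated from the panel profiles.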

[4] = biological target: STE20-like serine/threonine-protein kinase (Homo sapiens) (UniProt Q9H2G2); assay: Competitive binding affinity to SLK (unknown origin) at 10 uM in presence of ATP relative to control; summary of the method: as §1
STE20-like serine/threonine-protein kinase (Homo sapiens), sequence (Q9H2G2 whole entry, looked up): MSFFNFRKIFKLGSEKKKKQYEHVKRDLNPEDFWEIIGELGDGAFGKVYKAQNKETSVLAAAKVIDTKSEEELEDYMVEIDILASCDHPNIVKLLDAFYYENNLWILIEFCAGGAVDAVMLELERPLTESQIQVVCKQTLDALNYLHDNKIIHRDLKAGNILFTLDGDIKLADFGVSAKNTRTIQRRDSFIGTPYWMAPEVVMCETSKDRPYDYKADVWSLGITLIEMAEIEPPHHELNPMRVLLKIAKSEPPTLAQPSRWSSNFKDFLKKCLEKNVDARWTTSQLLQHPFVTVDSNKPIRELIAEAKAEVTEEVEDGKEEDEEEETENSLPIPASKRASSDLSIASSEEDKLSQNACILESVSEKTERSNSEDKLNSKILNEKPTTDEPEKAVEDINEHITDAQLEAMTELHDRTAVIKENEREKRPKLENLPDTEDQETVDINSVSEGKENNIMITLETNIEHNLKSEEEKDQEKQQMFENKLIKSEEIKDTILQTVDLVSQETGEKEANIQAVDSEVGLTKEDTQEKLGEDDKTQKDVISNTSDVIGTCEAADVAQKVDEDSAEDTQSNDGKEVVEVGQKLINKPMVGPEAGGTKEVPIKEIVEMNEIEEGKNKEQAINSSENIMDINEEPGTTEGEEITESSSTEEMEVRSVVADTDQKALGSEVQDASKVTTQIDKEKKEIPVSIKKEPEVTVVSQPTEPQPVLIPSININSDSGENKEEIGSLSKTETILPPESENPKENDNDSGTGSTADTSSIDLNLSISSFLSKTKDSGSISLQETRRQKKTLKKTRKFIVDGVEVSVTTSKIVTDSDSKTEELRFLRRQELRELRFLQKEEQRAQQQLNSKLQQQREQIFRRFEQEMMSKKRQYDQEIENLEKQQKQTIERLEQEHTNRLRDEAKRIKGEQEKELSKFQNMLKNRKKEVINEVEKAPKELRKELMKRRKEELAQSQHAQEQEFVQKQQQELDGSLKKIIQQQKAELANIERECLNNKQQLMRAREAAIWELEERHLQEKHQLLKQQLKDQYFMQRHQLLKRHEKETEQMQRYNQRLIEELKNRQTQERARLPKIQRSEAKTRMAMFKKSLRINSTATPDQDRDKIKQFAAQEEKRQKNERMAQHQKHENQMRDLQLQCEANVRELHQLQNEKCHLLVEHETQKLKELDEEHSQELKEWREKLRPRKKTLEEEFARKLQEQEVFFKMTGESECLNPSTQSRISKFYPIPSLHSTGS

[5] = biological target: T1, Ephrin type-A receptor 8 (Homo sapiens) (UniProt P29322); assay: Competitive binding affinity to EPHA8 (unknown origin) at 10 uM in presence of ATP relative to control
T1 sequence (whole entry): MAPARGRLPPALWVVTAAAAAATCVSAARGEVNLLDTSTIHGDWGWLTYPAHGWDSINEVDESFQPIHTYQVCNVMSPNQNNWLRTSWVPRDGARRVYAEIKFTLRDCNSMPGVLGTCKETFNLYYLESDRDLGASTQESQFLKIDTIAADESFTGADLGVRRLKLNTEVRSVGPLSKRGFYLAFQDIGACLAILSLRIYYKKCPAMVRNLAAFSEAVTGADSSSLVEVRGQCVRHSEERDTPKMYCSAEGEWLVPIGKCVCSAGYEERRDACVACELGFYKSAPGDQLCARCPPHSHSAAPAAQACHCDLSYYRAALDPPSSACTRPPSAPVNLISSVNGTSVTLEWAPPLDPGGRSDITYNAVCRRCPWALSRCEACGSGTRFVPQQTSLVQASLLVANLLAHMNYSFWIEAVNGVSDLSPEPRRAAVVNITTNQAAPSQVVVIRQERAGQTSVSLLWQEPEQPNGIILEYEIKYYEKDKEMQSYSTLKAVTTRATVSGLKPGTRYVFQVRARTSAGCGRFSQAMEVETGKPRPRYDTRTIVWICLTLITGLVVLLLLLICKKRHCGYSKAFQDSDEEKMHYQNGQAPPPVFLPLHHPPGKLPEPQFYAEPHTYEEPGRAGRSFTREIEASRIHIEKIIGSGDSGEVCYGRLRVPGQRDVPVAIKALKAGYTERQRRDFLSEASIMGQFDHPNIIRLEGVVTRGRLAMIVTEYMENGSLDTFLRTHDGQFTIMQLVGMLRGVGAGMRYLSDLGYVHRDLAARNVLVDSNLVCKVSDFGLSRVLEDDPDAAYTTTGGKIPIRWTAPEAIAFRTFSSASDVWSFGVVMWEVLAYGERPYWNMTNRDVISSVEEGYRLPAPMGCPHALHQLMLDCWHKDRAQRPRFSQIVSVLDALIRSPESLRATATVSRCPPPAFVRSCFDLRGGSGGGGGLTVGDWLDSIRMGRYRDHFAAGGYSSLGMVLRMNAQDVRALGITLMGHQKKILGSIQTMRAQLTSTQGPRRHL
Summary of the method: (§2)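 In vitro ATP-site competition binding assay, part of profiling against a diverse panel of 128 kinases. Each compound was tested at a single concentration of 10 µM. Kinome selectivity was summarized as S15 selectivity scores.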

[6] = biological target: Dual specificity protein kinase CLK2 (Homo sapiens) (UniProt P49760); assay: Competitive binding affinity to CLK2 (unknown origin) at 10 uM in presence of ATP relative to control
Dual specificity protein kinase CLK2 (Homo sapiens), sequence (P49760 whole entry, looked up): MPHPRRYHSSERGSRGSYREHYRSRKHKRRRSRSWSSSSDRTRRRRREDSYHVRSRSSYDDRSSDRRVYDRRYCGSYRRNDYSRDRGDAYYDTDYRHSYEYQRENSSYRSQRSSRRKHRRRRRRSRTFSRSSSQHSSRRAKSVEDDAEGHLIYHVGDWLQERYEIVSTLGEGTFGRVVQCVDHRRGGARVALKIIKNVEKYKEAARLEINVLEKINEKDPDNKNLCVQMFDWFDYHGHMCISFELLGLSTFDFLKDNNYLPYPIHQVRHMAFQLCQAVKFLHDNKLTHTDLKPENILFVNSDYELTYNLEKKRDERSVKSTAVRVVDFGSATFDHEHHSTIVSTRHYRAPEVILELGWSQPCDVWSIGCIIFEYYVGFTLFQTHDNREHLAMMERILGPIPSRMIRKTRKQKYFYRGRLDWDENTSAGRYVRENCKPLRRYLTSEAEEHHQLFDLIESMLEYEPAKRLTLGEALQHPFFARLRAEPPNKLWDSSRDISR
Summary of the method: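 In vitro ATP-site competition binding assay across a diverse panel of 128 kinases, with each compound tested at a single concentration. Kinase binding is expressed relative to control.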

[7] = biological target: Calcium/calmodulin-dependent protein kinase type II subunit delta (Homo sapiens) (UniProt Q13557); assay: Competitive binding affinity to CAMK2D (unknown origin) at 10 uM in presence of ATP relative to control
Calcium/calmodulin-dependent protein kinase type II subunit delta (Homo sapiens), sequence (Q13557 whole entry): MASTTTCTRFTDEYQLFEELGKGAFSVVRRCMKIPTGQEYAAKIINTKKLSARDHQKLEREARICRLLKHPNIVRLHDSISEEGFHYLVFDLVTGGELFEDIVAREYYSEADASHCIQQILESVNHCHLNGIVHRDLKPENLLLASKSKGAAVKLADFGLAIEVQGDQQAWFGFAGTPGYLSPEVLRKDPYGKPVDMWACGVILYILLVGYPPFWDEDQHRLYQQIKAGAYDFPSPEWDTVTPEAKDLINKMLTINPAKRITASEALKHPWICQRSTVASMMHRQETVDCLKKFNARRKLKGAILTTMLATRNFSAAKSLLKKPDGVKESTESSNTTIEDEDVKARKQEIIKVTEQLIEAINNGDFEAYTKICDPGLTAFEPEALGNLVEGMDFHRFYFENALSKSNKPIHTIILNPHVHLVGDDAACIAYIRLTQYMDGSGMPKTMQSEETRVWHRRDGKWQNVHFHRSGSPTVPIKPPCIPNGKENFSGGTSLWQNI

[8] = biological target: Mitogen-activated protein kinase 11 (Homo sapiens, UniProt Q15759); assay: Competitive binding affinity to p38-beta (unknown origin) at 10 uM in presence of ATP relative to control; summary of the method: as §1
Mitogen-activated protein kinase 11, sequence (Q15759 whole entry): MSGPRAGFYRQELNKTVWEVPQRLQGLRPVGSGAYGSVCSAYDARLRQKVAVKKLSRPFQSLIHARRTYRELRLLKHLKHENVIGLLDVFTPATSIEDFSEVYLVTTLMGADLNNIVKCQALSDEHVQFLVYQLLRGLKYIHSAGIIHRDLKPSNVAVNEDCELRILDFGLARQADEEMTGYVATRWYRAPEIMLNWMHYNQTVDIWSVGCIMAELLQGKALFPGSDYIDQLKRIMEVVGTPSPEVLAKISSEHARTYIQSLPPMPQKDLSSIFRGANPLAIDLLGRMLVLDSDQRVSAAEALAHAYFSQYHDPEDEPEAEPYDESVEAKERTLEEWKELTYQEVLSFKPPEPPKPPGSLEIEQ

[9] = biological target: Platelet-derived growth factor receptor alpha (Homo sapiens) (UniProt P16234); assay: Competitive binding affinity to PDGFRA (unknown origin) at 10 uM in presence of ATP relative to control; summary of the method: as §1
[10] = biological target: Tyrosine-protein kinase Lck (Homo sapiens) (UniProt P06239); assay: Competitive binding affinity to LCK (unknown origin) at 10 uM in presence of ATP relative to control; summary of the method: as §2
Tyrosine-protein kinase Lck (Homo sapiens), sequence (P06239 2-509 limits assumed): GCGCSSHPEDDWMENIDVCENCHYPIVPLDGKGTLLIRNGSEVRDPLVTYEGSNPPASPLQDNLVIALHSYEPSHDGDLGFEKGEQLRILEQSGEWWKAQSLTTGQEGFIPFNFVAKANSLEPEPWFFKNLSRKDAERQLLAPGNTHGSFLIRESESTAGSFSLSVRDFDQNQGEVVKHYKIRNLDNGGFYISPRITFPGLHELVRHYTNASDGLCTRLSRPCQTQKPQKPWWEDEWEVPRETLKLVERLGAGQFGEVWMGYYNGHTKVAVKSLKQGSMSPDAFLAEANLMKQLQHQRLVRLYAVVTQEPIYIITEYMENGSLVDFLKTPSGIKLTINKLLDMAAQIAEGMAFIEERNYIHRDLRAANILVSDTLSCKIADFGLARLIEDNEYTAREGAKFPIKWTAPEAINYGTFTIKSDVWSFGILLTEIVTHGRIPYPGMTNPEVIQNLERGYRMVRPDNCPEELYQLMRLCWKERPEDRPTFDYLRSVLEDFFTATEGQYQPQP

[11] = biological target: T2, Serine/threonine-protein kinase Nek9 (Homo sapiens) (UniProt Q8TD19); assay: Competitive binding affinity to NEK9 (unknown origin) at 10 uM in presence of ATP relative to control; summary of the method: as §1
T2 sequence (whole entry): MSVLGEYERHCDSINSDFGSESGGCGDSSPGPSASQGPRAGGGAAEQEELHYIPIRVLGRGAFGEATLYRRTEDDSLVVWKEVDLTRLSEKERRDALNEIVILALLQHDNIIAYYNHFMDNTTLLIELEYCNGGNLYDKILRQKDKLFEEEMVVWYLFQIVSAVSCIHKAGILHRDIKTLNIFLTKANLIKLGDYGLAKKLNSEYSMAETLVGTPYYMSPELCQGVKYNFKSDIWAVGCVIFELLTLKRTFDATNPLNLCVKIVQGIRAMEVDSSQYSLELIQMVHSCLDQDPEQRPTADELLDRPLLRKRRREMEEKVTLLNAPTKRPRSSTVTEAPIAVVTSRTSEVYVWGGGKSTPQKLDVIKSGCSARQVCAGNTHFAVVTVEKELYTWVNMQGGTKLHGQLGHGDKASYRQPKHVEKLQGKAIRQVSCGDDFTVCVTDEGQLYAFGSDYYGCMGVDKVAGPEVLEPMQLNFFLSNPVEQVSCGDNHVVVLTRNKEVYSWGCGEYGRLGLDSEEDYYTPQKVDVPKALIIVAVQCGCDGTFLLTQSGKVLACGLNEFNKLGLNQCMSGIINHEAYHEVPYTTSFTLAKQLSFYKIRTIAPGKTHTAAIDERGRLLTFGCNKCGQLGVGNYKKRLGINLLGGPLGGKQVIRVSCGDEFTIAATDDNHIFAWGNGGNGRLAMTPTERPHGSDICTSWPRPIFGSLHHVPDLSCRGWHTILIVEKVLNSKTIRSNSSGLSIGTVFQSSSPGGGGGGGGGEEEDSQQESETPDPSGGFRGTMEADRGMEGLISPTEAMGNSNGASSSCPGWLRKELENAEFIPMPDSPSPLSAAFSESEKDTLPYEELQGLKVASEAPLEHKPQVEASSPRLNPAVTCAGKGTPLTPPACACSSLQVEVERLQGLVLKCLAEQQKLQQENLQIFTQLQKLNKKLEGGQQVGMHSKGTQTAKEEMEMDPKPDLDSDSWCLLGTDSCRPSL

Calcium/calmodulin-dependent protein kinase type II subunit beta (Homo sapiens), sequence (Q13554 whole entry): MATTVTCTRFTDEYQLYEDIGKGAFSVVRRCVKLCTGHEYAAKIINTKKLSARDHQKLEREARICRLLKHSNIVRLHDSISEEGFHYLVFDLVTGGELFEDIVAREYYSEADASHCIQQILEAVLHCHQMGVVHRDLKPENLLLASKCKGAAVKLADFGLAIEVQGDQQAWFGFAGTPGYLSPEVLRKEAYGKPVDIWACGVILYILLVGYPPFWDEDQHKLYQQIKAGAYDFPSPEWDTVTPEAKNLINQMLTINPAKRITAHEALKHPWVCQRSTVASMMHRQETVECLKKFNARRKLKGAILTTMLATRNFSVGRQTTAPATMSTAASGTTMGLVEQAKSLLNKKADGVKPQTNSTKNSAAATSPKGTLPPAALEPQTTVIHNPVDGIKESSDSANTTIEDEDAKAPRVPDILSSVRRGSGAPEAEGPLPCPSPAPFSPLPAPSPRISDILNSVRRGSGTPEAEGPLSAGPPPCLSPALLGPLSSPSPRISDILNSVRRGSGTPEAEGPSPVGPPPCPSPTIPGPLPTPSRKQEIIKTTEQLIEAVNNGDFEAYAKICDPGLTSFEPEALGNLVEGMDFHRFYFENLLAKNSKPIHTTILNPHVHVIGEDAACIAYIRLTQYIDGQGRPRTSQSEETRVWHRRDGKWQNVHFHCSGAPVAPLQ

O[C@H]1CC[C@H](Nc2nccc(-n3nnc4ccccc43)n2)CC1
inhibition [1]: 67% | inhibition [2]: < 50% | inhibition [3]: < 50% | inhibition [4]: < 50% | inhibition [5]: < 50% | inhibition [6]: 99% | inhibition [7]: 74% | inhibition [8]: < 50% | inhibition [9]: < 50% | inhibition [10]: 65% | inhibition [11]: 81%

N[C@H]1CC[C@H](Nc2nccc(-n3nnc4ccccc43)n2)CC1
inhibition [1]: < 50% | inhibition [2]: < 50% | inhibition [3]: < 50% | inhibition [4]: < 50% | inhibition [5]: < 50% | inhibition [6]: 100% | inhibition [7]: 83% | inhibition [8]: < 50% | inhibition [9]: < 50% | inhibition [10]: 81% | inhibition [11]: < 50%

O=C([C@H]1CC[C@H](Nc2nccc(-n3nnc4ccccc43)n2)CC1)N1CCOCC1
inhibition [1]: < 50% | inhibition [2]: < 50% | inhibition [3]: < 50% | inhibition [4]: < 50% | inhibition [5]: < 50% | inhibition [6]: 94% | inhibition [7]: < 50% | inhibition [8]: < 50% | inhibition [9]: < 50% | inhibition [10]: 70% | inhibition [11]: < 50%

CS(=O)(=O)CCCOc1cccc2c1ccn2-c1ccnc(N[C@H]2CC[C@H](C(=O)N3CCC(O)CC3)CC2)n1
inhibition [8]: > 85%

O[C@H]1CC[C@H](Nc2nccc(-n3ncc4ccccc43)n2)CC1
inhibition [1]: 87% | inhibition [2]: < 50% | inhibition [3]: < 50% | inhibition [4]: < 50% | inhibition [5]: < 50% | inhibition [6]: 99% | inhibition [7]: 93% | inhibition [8]: < 50% | inhibition [9]: 72% | inhibition [10]: < 50% | inhibition [11]: < 50%

O[C@H]1CC[C@H](Nc2nccc(-c3n[nH]c4ccccc34)n2)CC1
inhibition [1]: 88% | inhibition [2]: 85% | inhibition [3]: < 50% | inhibition [4]: 99% | inhibition [5]: < 50% | inhibition [6]: 95% | inhibition [7]: 91% | inhibition [8]: < 50% | inhibition [9]: 98% | inhibition [10]: 87% | inhibition [11]: < 50%

O[C@H]1CC[C@H](Nc2nccc(-n3ccc4ccccc43)n2)CC1
inhibition [1]: 80% | inhibition [2]: < 50% | inhibition [3]: < 50% | inhibition [4]: < 50% | inhibition [5]: < 50% | inhibition [6]: 97% | inhibition [7]: 85% | inhibition [8]: < 50% | inhibition [9]: < 50% | inhibition [10]: < 50% | inhibition [11]: < 50%
